pIC50: −log10 of the molar value.
How the values were obtained:
A549 [1] = test: Antitumor activity against human A549 cells xenografted in BALB/c nude mouse assessed as tumor growth inhibition at 30 mg/kg, ip administered every other day for 1 month measured every other day post dose relative to vehicle-treated control; assay type: functional; settings: read-out: TGI
Mus musculus = test: Toxicity in BALB/c nude mouse xenografted with human A549 cells assessed as loss of body weight at 30 mg/kg, ip administered every other day for 1 month measured every other day post dose relative to vehicle-treated control; assay type: organism-based; settings: in vivo
[2] = Solubility of the compound in sodium phosphate buffer at pH 7.4 at 25 +/- 1 degC; assay type: physicochemical
A549 [3] = test: Cytotoxicity against human A549 cells assessed as cell viability after 48 hrs by MTT assay; assay type: functional, cell-based; settings: A549, 48 h
Outline: (§1)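 Cancer cell lines treated with compound for 48 h, and viability read by MTT assay. IC50 given as mean ± SD from at least three independent experiments.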

HeLa = test: Cytotoxicity against human HeLa cells assessed as cell viability after 48 hrs by MTT assay; assay type: functional, cell-based; outline: as §1
[4] = Cytotoxicity against human Bel7402 cells assessed as cell viability after 48 hrs by MTT assay; assay type: functional, cell-based; settings: Bel-7402, 48 h; outline: as §1
MCF7 = test: Cytotoxicity against human MCF7 cells assessed as cell viability after 48 hrs by MTT assay; assay type: functional, cell-based; settings: MCF7, 48 h; outline: as §1
A2780 = test: Cytotoxicity against human A2780 cells assessed as cell viability after 48 hrs by MTT assay; assay type: functional, cell-based; settings: A2780, 48 h; outline: as §1
[5] = Cytotoxicity against human HCT8 cells assessed as cell viability after 48 hrs by MTT assay; assay type: functional, cell-based; settings: HCT-8, 48 h; outline: as §1
[6] = Metabolic stability in Sprague-Dawley rat liver microsomes assessed as compound remaining at 30 mins in presence of NADPH regenerating system by HPLC method; assay type: ADME; settings: read-out: Stability
Outline: (§2)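 Test compound incubated with rat liver microsomes at 37 ℃ in buffer containing an NADPH regenerating system for the stated time. Remaining parent compound was quantified by HPLC.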

[7] = Metabolic stability in Sprague-Dawley rat liver microsomes assessed as compound remaining at 60 mins in presence of NADPH regenerating system by HPLC method; assay type: ADME; settings: read-out: Stability; outline: as §2
[8] = Metabolic stability in Sprague-Dawley rat liver microsomes assessed as compound remaining at 90 mins in presence of NADPH regenerating system by HPLC method; assay type: ADME; settings: read-out: Stability; outline: as §2
[9] = Metabolic stability in Sprague-Dawley rat liver microsomes assessed as compound remaining at 120 mins in presence of NADPH regenerating system by HPLC method; assay type: ADME; settings: read-out: Stability
Outline: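 Rat liver microsomes incubated with compound at 37 ℃ for indicated times in buffer containing NADPH regenerating system; residual parent determined by HPLC.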

[10] = Cytotoxicity against human A2780/TAX cells assessed as growth inhibition after 48 hrs by MTT assay; assay type: functional, cell-based
Outline: (§3)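 Drug-resistant lines were tested by a 48 h MTT viability assay. IC50 was derived from dose-response curves and reported as mean ± SE of at least three independent experiments.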

[11] = Cytotoxicity against human HCT8/VCT cells assessed as growth inhibition after 48 hrs by MTT assay; assay type: functional, cell-based; outline: as §3
[12] = Cytotoxicity against human MCF7/DX cells assessed as growth inhibition after 48 hrs by MTT assay; assay type: functional, cell-based; outline: as §3

SMILES: COc1ccc2c(/C=C(\C)C(=O)c3cc(OC)c(OC)c(OC)c3)cn(P(=O)([O-])[O-])c2c1.[Na+].[Na+]
- inhibition in vivo at 30 mg/kg (A549 [1]): 70.4%
- Activity (Mus musculus): Non-toxic
- solubility [2]: 125 mg/mL
- pIC50 (A549 [3]): 7.25
- pIC50 (HeLa): 7.11
- pIC50 [4]: 7.21
- pIC50 (MCF7): 7.42
- pIC50 (A2780): 7.37
- pIC50 [5]: 7.04

SMILES: COc1ccc(/C=C\c2cc(OC)c(OC)c(OC)c2)cc1O [COMBRETASTATIN A4]
- remaining at 0.5 h [6]: 68.1%
- remaining at 1 h [7]: 28.6%
- remaining at 1.5 h [8]: 23.1%
- remaining at 2 h [9]: 20.7%
- pIC50 (A549 [3]): 8.30
- pIC50 (HeLa): 7.92
- pIC50 [4]: 8.52
- pIC50 (A2780): 8.05
- pIC50 [5]: 8.77
- pIC50 [10]: 7.24
- pIC50 [11]: 8.30
- pIC50 [12]: 7.57

Reference: ChEMBL document CHEMBL3817728, “Synthesis, Evaluation, and Mechanism Study of Novel Indole-Chalcone Derivatives Exerting Effective Antitumor Activity Through Microtubule Destabilization in Vitro and in Vivo” (J Med Chem, 2016)
